Results taken from ChEMBL document CHEMBL2311339, “Identification of GZD824 as an orally bioavailable inhibitor that targets phosphorylated and nonphosphorylated breakpoint cluster region-Abelson (Bcr-Abl) kinase and overcomes clinically acquired mutation-induced resistance against imatinib” (J Med Chem, 2013).
Active and inactive are the calls of the source. The calls are words filed in the database; no cut-off is given here.

Legend:
BaF3 [1] = assay: Antitumor activity against mouse BA/F3 cells expressing BCR-ABL T315I mutant allografted in SCID mouse assessed as suppression of cell proliferation at 5 to 20 mg/kg/day, po qd for 10 days relative to untreated vehicle; assay type: functional, organism-based
Outline: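 Ba/F3 Bcr-Abl T315I cells stably carrying firefly luciferase, in saline, were injected i.v. into SCID nude mice (2 × 10^6 cells/0.1 mL). Imaging began 5−7 days later: i.p. D-luciferin, halothane anaesthesia, images after 5 min. Mice were randomised by signal and dosed by oral gavage once daily for 10 days (5, 10, 20 mg/kg/day; imatinib 100 mg/kg; vehicle). Luminescence was quantified; survival by Kaplan−Meier with log-rank test.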

BaF3 [2] = assay: Antitumor activity against mouse BA/F3 cells expressing BCR-ABL F317L mutant allografted in po dosed SCID mouse assessed as reduction of hepatosplenomegaly administered qd for 14 days; assay type: functional, organism-based
BaF3 [3] = assay: Antitumor activity against mouse BA/F3 cells expressing wild type BCR-ABL allografted in SCID mouse assessed as inhibition of tumor growth at 50 to 100 mg/kg/day, po qd for 14 days; assay type: functional, organism-based
Outline: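 Ba/F3 cells stably expressing Bcr-Abl (wild type or mutant) were grown in RPMI 1640 with 10% FBS and no IL-3, then suspended in saline (2.5 × 10^7 cells/mL) and given as 0.2 mL s.c. in the right flank. Groups were randomised at 100−200 mm3. Once-daily oral gavage for 14 days in DMSO/Cremophor/ethanol/saline vehicle; reference imatinib 50 or 100 mg/kg/day. Volume L × W²/2 every 2 days; n = 10; t test versus vehicle.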

Mus musculus = assay: Toxicity in human K562 cells xenografted mouse assessed as mortality; assay type: organism-based; details: in vivo
Outline: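 K562 cells suspended in normal saline (2.5 × 10^7 cells/mL), 0.2 mL injected subcutaneously into the right flank. Mice were randomised once mean tumour volume reached 100−200 mm3. Oral gavage once daily for 14 days, in 1% DMSO/22.5% Cremophor/7.5% ethanol/69% saline. Tumour volume (L × W²/2) and body weight taken every 2 days; recurrence followed 20 days after dosing stopped. n = 10/group; unpaired t test versus vehicle.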

Caco-2 = assay: Efflux ratio of permeability from […] in human Caco2 cells; assay type: ADME, cell-based
Cytochrome P450 1A2 = Cytochrome P450 1A2 (Homo sapiens, UniProt P05177); assay: Inhibition of human recombinant CYP1A2 at 30 uM after 30 mins; assay type: ADME; details: recombinant enzyme, 0.5 h
Chain of Cytochrome P450 1A2 (P05177 whole entry): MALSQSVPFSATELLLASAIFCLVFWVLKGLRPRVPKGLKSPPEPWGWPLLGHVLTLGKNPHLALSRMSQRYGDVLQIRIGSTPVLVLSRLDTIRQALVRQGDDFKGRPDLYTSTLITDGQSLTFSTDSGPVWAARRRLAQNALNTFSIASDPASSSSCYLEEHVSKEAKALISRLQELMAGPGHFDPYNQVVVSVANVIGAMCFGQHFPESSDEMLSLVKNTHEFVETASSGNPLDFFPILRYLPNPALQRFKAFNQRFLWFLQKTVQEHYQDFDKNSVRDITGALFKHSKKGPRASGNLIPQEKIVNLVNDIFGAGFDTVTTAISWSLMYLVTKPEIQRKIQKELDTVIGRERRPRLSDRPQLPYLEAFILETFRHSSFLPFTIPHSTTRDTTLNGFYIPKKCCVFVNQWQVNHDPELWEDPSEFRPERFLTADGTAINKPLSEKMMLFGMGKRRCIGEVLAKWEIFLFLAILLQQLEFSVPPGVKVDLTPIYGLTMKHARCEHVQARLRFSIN

[4] = Cytotoxicity against mouse BA/F3 cells expressing BCR-ABL F317L mutant assessed as growth inhibition after 72 hrs by CCK-8 assay; details: BaF3, 72 h

Compound: Cc1ccc(C(=O)Nc2ccc(CN3CCN(C)CC3)c(C(F)(F)F)c2)cc1C#Cc1cnc2[nH]ncc2c1 [OLVEREMBATINIB]
- Activity (BaF3 [1]): Active
- Activity (BaF3 [2]): Active
- TGI (BaF3 [3]): Dose-dependent effect
- Activity (Mus musculus): Non-toxic
- Ratio (Caco-2): 0.9
- inhibition (INH) (Cytochrome P450 1A2): Not Active
- IC50 [4]: 2.7 nM
